ChEMBL document CHEMBL1135730, “Nanomolar small molecule inhibitors for alphav(beta)6, alphav(beta)5, and alphav(beta)3 integrins” (J Med Chem, 2002)

How the values were obtained:
[1] = biological target: T1, Integrin alpha-V/beta-5 (Homo sapiens, UniProt P06756+P18084); test: Inhibition of vitronectin binding to recombinant human alphaV-beta5 integrin; assay type: protein-complex assay
Procedure, shortened: (§1)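 Isolated-integrin ELISA. Plates were coated by adsorption from neutral buffer with 1 µg mL^-1 integrin: recombinant human αvβ3, αvβ5 or αvβ6, or αIIbβ3 isolated from human platelets. The plate was blocked with BSA. Biotinylated ligand (1 µg mL^-1) was added with serial inhibitor dilutions: human serum vitronectin for αvβ3/αvβ5, fibronectin for αvβ6, fibrinogen for αIIbβ3. Bound biotin was detected with peroxidase anti-biotin and TMB.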

[2] = biological target: T1, Integrin alpha-V/beta-5; test: Inhibition of integrin alpha-v/beta-5 mediated UCLAP-3 cell adhesion on vitronectin; assay type: functional, cell-based
Procedure, shortened: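 UCLAP-3 human lung adenocarcinoma cells attach to vitronectin exclusively via αvβ5. Freshly harvested cells were plated on vitronectin-coated surfaces into serial inhibitor dilutions. Attachment was measured at 1 h by lysosomal hexosaminidase cell count. IC50 by curve fitting, mean of two independent determinations.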

[3] = biological target: Integrin alpha-IIb/beta-3 (Homo sapiens, UniProt P05106+P08514); test: Inhibition of fibrinogen binding to human platelet glycoprotein alpha IIb beta3 integrin
Integrin alpha-IIb/beta-3, sequence (P05106 27-788 limits assumed): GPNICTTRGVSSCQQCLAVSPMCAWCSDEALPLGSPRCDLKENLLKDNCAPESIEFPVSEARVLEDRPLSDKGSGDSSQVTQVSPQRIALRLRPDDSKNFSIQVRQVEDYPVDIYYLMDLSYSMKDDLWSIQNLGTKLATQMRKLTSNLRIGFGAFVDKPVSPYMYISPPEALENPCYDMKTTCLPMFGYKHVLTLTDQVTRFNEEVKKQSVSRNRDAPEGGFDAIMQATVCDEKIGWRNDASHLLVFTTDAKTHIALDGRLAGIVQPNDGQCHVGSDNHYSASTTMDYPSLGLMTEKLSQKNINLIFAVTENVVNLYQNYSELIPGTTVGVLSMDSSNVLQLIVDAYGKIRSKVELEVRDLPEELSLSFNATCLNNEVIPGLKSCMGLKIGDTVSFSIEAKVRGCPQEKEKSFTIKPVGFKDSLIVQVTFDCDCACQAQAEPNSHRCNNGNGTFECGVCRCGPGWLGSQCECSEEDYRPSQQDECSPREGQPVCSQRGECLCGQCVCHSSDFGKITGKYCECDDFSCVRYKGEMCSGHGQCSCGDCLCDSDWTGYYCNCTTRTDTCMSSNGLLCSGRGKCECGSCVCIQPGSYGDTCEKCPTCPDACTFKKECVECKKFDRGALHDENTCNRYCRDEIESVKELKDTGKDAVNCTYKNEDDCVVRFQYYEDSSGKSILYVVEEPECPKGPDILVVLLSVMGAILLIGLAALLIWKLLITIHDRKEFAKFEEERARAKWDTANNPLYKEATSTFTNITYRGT
Integrin alpha-IIb/beta-3, sequence (P08514 32-887 limits assumed): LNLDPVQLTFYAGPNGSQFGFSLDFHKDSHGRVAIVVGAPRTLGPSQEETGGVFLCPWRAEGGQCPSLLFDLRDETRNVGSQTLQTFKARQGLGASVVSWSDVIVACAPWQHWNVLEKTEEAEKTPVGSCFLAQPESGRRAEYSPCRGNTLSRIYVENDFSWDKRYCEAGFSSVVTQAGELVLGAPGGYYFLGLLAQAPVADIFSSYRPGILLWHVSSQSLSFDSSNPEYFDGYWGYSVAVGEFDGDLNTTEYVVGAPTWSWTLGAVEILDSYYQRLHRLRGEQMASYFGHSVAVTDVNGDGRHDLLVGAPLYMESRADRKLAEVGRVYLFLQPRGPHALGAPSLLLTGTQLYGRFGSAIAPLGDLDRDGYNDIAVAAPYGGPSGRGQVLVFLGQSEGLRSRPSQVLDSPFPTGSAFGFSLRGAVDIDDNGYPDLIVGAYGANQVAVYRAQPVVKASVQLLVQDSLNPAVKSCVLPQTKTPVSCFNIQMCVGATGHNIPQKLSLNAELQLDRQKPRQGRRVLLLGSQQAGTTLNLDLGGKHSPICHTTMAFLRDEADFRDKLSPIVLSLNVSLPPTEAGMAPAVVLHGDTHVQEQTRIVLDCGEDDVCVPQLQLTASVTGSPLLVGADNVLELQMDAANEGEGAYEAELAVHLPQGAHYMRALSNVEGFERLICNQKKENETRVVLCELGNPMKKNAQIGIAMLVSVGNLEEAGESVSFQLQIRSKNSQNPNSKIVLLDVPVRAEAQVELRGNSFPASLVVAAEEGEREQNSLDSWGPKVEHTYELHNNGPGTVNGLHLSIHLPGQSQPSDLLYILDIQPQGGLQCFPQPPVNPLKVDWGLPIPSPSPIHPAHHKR
Integrin alpha-IIb/beta-3, sequence (P08514 891-1039 limits assumed): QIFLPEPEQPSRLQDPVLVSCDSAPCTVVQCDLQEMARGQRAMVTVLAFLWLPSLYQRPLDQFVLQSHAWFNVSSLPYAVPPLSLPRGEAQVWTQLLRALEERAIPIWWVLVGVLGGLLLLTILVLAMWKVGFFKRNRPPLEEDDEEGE

[4] = biological target: T2, Integrin alpha-V/beta-3 (Homo sapiens, UniProt P05106+P06756); test: Inhibition of integrin alpha-v/beta-3 mediated M21 cell adhesion to vitronectin with monoclonal antibody P1F6; assay type: functional, cell-based
T2 sequence (P05106 27-788 limits assumed): as the sequence (P05106 27-788 limits assumed) above
T2 sequence (P06756 31-889 limits assumed): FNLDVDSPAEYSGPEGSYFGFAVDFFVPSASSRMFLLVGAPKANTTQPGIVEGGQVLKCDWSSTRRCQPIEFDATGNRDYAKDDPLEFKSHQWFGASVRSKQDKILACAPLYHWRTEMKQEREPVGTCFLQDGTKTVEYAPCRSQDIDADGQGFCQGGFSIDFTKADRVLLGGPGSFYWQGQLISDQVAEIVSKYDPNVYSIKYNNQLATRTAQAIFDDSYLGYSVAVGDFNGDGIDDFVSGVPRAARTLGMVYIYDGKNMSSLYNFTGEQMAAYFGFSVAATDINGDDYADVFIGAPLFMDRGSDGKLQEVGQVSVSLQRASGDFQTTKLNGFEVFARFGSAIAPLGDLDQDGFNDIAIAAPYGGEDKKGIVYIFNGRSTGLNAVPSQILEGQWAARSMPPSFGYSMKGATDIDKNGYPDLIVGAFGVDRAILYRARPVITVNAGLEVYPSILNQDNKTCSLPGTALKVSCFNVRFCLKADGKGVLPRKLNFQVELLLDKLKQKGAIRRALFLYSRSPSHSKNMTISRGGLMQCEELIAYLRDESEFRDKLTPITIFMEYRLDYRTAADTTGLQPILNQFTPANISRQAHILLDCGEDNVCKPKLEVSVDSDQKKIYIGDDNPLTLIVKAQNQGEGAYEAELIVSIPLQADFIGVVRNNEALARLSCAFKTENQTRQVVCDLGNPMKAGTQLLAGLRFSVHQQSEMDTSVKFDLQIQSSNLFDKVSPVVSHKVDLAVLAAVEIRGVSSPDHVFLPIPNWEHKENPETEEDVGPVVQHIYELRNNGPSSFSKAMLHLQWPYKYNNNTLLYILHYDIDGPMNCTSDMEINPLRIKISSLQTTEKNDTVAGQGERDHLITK
T2 sequence (P06756 891-1048 limits assumed): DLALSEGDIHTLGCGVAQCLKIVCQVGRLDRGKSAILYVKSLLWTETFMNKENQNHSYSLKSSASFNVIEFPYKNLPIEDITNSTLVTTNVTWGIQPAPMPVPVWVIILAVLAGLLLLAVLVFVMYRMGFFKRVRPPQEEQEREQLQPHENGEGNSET
Procedure, shortened: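 M21 human melanoma cells were freshly harvested and plated on vitronectin-coated surfaces into serial inhibitor dilutions, with αvβ5-blocking mAb P1F6 present so attachment is αvβ3-dependent. Attached cells were counted after 1 h by lysosomal hexosaminidase. IC50 by curve fitting, mean of two independent determinations.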

[5] = biological target: T3, Integrin alpha-V/beta-6 (Homo sapiens, UniProt P06756+P18564); test: Inhibition of fibronectin binding to recombinant human alphaV-beta6 integrin; assay type: protein-complex assay; procedure, shortened: as §1
T3 sequence (P06756 31-889 limits assumed): as the sequence (P06756 31-889 limits assumed) above
T3 sequence (P06756 891-1048 limits assumed): as the sequence (P06756 891-1048 limits assumed) above
T3 sequence (P18564 22-788 limits assumed): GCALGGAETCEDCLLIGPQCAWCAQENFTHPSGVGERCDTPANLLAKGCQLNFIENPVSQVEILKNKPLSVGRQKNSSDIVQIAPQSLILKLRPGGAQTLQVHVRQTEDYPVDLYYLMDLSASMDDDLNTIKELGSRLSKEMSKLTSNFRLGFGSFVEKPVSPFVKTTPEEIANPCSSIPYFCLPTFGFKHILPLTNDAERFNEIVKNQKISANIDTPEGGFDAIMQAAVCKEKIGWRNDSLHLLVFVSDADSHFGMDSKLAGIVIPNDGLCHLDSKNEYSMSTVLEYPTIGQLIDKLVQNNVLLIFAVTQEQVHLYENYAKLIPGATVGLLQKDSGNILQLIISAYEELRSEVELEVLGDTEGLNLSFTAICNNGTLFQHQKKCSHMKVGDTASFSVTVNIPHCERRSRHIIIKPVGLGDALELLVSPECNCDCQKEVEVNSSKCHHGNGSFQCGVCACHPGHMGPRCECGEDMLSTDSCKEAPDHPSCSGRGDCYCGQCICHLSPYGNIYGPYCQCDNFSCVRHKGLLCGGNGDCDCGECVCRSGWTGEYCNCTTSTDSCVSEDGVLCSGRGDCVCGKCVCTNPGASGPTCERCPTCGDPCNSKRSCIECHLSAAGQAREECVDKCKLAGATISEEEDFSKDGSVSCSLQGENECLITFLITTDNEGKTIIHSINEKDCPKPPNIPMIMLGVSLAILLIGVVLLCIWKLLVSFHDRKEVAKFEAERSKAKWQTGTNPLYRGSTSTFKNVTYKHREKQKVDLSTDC

[6] = biological target: T3, Integrin alpha-V/beta-6; test: Inhibition of integrin alpha-v/beta-6 mediated UCLAP-3 cell adhesion to fibronectin; assay type: functional, cell-based
[7] = biological target: T2, Integrin alpha-V/beta-3; test: Inhibition of vitronectin binding to recombinant human alphaV-beta3 integrin; assay type: protein-complex assay; procedure, shortened: as §1

T1 sequence (P06756 31-889 limits assumed): as the sequence (P06756 31-889 limits assumed) above
T1 sequence (P06756 891-1048 limits assumed): as the sequence (P06756 891-1048 limits assumed) above
T1 sequence (P18084 24-799 limits assumed): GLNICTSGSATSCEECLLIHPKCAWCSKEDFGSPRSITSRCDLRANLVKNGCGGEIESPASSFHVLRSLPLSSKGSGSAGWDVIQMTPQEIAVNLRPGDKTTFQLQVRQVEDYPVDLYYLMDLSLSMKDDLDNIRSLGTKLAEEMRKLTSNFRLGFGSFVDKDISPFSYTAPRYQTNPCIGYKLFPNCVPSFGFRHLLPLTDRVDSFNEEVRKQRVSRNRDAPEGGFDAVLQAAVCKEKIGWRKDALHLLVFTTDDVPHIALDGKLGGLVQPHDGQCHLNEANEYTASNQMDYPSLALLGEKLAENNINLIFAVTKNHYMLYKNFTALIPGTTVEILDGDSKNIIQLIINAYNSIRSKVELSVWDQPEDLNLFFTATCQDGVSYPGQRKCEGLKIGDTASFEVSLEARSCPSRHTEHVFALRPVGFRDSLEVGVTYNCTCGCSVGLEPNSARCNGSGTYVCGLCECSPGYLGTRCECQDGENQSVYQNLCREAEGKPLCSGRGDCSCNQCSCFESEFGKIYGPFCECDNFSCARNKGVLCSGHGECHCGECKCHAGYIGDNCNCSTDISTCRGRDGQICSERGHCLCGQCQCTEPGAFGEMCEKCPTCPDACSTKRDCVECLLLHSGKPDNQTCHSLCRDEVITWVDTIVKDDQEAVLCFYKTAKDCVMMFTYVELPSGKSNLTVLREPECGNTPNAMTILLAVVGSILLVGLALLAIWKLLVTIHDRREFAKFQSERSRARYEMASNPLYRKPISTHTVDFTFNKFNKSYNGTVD

IC50 [1] [nM] | IC50 [2] [nM] | IC50 [3] [nM] | IC50 [4] [nM] | IC50 [5] [nM] | IC50 [6] [nM] | IC50 [7] [nM] | SMILES
662 | 1300 | 6000 | 3900 | 2400 | 37000 |  | C[C@H]1C(=O)N[C@@H](CCCN=C(N)N)C(=O)NCC(=O)N[C@@H](CC(=O)O)C(=O)N[C@H](Cc2ccccc2)C(=O)N1C
26 | 43000 |  | > 50000 | 460 | 9600 |  | N=C(N)NCCCCC(=O)NNC(=O)NC(CC(=O)O)c1ccccc1 (centres undefined)
5170 | 20000 | 4230 | 3000 | 0.04 | 200 | 8 | Cc1ccnc(NCCCC(=O)NCC(=O)NC(CC(=O)O)c2ccc(-c3cccc4ccccc34)cc2)c1 (centres undefined)
2500 | 5000 | > 10000 | 12000 | 1.7 | 300 | 64 | Cc1ccnc(NCCCCC(=O)NNC(=O)NC(CC(=O)O)c2cc(Cl)cc(Cl)c2)c1 (centres undefined)
8700 | 24000 | 3000 | 970 | 53 | 3800 | 4 | Cc1ccnc(NCCCCC(=O)NNC(=O)CC(CC(=O)O)c2ccc(-c3ccccc3)cc2)c1 (centres undefined)
1600 | 21000 | 580 | > 50000 | 61 | 2100 | 53 | Cc1ccnc(NCCCCCCC(=O)NC(CC(=O)O)c2cccc([N+](=O)[O-])c2)c1 (centres undefined)
350 | 2000 | > 10000 | 16000 | 0.4 | 300 | 53 | Cc1ccnc(NCCCCC(=O)NCC(=O)NC(CC(=O)O)c2cc(Cl)cc(Cl)c2)c1 (centres undefined)
39 | 27000 | > 10000 | 24000 | 0.15 | 30 | 14 | Cc1ccnc(NCCCC(=O)NCC(=O)NC(CC(=O)O)c2cccc(OC(F)(F)F)c2)c1 (centres undefined)
5700 | 18000 | > 10000 | 20000 | 44 | 1600 | 6 | Cc1ccnc(NCCCCC(=O)NNC(=O)CC(CC(=O)O)c2cc(Cl)cc(Cl)c2)c1 (centres undefined)
2670 | 26000 | 4050 | 9500 | 0.6 | 100 | 0.45 | O=C(O)CC(NC(=O)CNC(=O)CCCCNc1ccccn1)c1ccc(-c2ccccc2)cc1 (centres undefined)
42 | 1200 | 7300 | 6900 | 4 | 90 | 13 | O=C(O)CC(NC(=O)CNC(=O)CCCNc1ccccn1)c1cccc([N+](=O)[O-])c1 (centres undefined)
